Series [1] relates to Human immunodeficiency virus 1. The series can be described thus: Inhibition of wild-type HIV 1 HXB2 LTR DNA assessed as reduction in promoter activity after 24 hrs by GFP reporter assay in the absence of Tat. In a few lines:
(§1)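 HEK 293T cells (2×10^5) transfected with LTR-EGFP plasmid, with or without Tat. Ligand (1.5–6.0 µM) added 4 h after transfection, then incubated overnight. Mean EGFP fluorescence measured by flow cytometry, 30000 events, gated on GFP+ cells with viable morphology. n = 3, mean ± s.d., Student's t-test.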

Series [2] deals with Human immunodeficiency virus 1. In words: Antiviral activity against Nef-deficient HIV 1 NL4-3 infected in human TZM-bl cells assessed as inhibition of viral replication at 3 to 6 uM after 48 hrs by luciferase reporter gene assay. The series is classed as functional, organism-based. In a few lines:
(§2)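 TZM-bl cells (HIV-1 LTR-luciferase reporter line), 2×10^4 per well, grown overnight. Ligand preincubated with medium and wild-type or Nef-defective NL4-3 virus for 4 h before infection. Virus stocks were made by transfecting HEK 293T with proviral genomes and amplified in MT2 cells. Luciferase read on lysates after 48 h at 37°C. Values relative to DMSO-only infected control, n = 3, ±SEM.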

Series [3] relates to Human immunodeficiency virus 1. In words: Antiviral activity against wild type HIV 1 NL4-3 infected in human TZM-bl cells assessed as inhibition of viral replication at 3 to 6 uM after 48 hrs by luciferase reporter gene assay. The series is classed as functional, organism-based. The procedure, abridged:
as §2

In series [4] the test system is Human immunodeficiency virus 1. The series can be described thus: Inhibition of wild-type HIV 1 HXB2 LTR DNA assessed as reduction in promoter activity after 24 hrs by GFP reporter assay in the presence of Tat. The procedure, abridged: as §1
Series [5] relates to Human immunodeficiency virus 1. In words: Binding affinity to HIV 1 HXB2 G-quadruplex LTR-FL DNA assessed as change in melting temperature at 16 uM after 24 hrs by circular dichroism spectropolarimeter analysis in the presence of K+. The procedure, abridged:
(§3)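 Oligonucleotides at 4 µM final in 10 mM lithium cacodylate, pH 7.4, with or without 100 mM KCl. Annealed at 95 °C for 5 min, slowly cooled, measured after 24 h. Ligand added after annealing at 16 µM final. CD melting from 20–95 °C, 1 min equilibration per step. Tm taken from a van't Hoff two-state fit.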

The test system of series [6] is Human immunodeficiency virus 1. The series can be described thus: Binding affinity to HIV 1 HXB2 G-quadruplex LTR-2 DNA assessed as change in melting temperature at 16 uM after 24 hrs by circular dichroism spectropolarimeter analysis in the absence of K+. The procedure, abridged: as §3
Series [7] concerns Human immunodeficiency virus. In words: Binding affinity to HIV 1 HXB2 G-quadruplex LTR-4 DNA assessed as change in melting temperature at 16 uM after 24 hrs by circular dichroism spectropolarimeter analysis in the presence of K+. The procedure, abridged:
as §3

The subject of series [8] is Human immunodeficiency virus 1. In words: Binding affinity to HIV 1 HXB2 G-quadruplex FL-LTR DNA assessed as blocking sites at G-tracts (4 to 2) after 20 mins by Taq polymerase stop assay. In a few lines: (§4)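 Primer was 5'-32P-labelled (72 nM) and annealed to full-length LTR template (36 nM) in 10 mM lithium cacodylate, pH 7.4. Template was incubated with ligand plus 100 mM KCl for 20 min at room temperature. Extension used Taq Gold polymerase (2 U) at 47°C for 30 min. Reactions were stopped by EtOH precipitation, run on a 12% denaturing gel and read by phosphorimaging as stop sites at G-tracts.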

Series [9] deals with Human immunodeficiency virus 1. In words: Binding affinity to HIV 1 HXB2 G-quadruplex LTR-3 DNA assessed as change in melting temperature at 16 uM after 24 hrs by circular dichroism spectropolarimeter analysis in the absence of K+. In a few lines: as §3
The test system of series [10] is Human immunodeficiency virus 1. The series can be described thus: Binding affinity to HIV 1 HXB2 G-quadruplex LTR-3 DNA assessed as change in melting temperature at 16 uM after 24 hrs by circular dichroism spectropolarimeter analysis in the presence of K+. In a few lines:
as §3

The subject of series [11] is Human immunodeficiency virus 1. In words: Binding affinity to HIV 1 HXB2 G-quadruplex FL-LTR DNA assessed as blocking at G-tracts (6 and 5) after 20 mins by Taq polymerase stop assay. In a few lines:
as §4

The subject of series [12] is Human immunodeficiency virus 1. The series can be described thus: Binding affinity to HIV 1 HXB2 G-quadruplex LTR-2 DNA assessed as change in melting temperature at 16 uM after 24 hrs by circular dichroism spectropolarimeter analysis in the presence of K+. The procedure, abridged: as §3
Series [13] deals with Human immunodeficiency virus 1. In words: Binding affinity to HIV 1 HXB2 G-tract mutant m3 FL-LTR assessed as formation of LTR-4 G-quadruplex by Taq polymerase stop assay. The procedure, abridged: (§5)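 Primer extension on wild-type or mutant full-length LTR templates in 100 mM K+ with 100 nM ligand. Labelled primer (72 nM) annealed to template (36 nM) in 10 mM lithium cacodylate, pH 7.4. Ligand/KCl incubation 20 min at room temperature, then Taq Gold extension at 47°C for 30 min. Products on 12% denaturing gel, phosphorimaging of stop sites.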

The test system of series [14] is Human immunodeficiency virus 1. The series can be described thus: Binding affinity to HIV 1 HXB2 G-tract mutant m6 FL-LTR DNA assessed as formation of LTR-2 G-quadruplex by Taq polymerase stop assay. In a few lines: as §5
The subject of series [15] is Human immunodeficiency virus 1. In words: Binding affinity to HIV 1 HXB2 G-tract mutant m3' FL-LTR assessed as effect on LTR G-quadruplex formation by Taq polymerase stop assay. In a few lines: as §5
Series [16] deals with Human immunodeficiency virus 1. The series can be described thus: Binding affinity to HIV 1 HXB2 G-tract mutant m1 FL-LTR assessed as effect on LTR G-quadruplex formation by Taq polymerase stop assay. The procedure, abridged:
as §5

For series [17], the system named is Human immunodeficiency virus 1. In words: Inhibition of HIV 1 HXB2 G-tract mutant m5 LTR DNA assessed as reduction in promoter activity at 1.5 to 6 uM after 24 hrs by luciferase assay. The procedure, abridged:
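HEK 293T cells (5.5×10^4 per well) transfected with LTR-firefly luciferase vector plus HSV-TK Renilla control vector (200 ng each). Cells treated with ligand at 1.5–6.0 µM. Firefly signal normalized to Renilla and expressed relative to untreated control. n = 3, mean ± s.d., Student's t-test.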

Series [18] has as its system Human immunodeficiency virus 1. In words: Inhibition of wild-type HIV 1 HXB2 LTR DNA assessed as reduction in promoter activity at 6 uM after 24 hrs by GFP reporter assay in the presence of Tat. In a few lines: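 HEK 293T cells (2×10^5) transfected with pcLTR-EGFP, with Tat present. Ligand (1.5–6.0 µM) added 4 h after transfection and left overnight. Flow cytometry gated on GFP+ cells of viable morphology, 30000 events per sample; mean EGFP fluorescence read. n = 3, mean ± s.d., t-test.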

In series [19] the test system is Human immunodeficiency virus 1. In words: Inhibition of wild-type HIV 1 HXB2 LTR DNA assessed as reduction in promoter activity at 1.5 to 6 uM after 24 hrs by luciferase assay. The arrangement: scale not given: the % may be the effect or the level left. In a few lines: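 HEK 293T cells (5.5×10^4 per well) co-transfected with LTR-driven firefly luciferase (pGL4.10Luc2/LTR) and TK-promoter Renilla luciferase (pGL4.74), 200 ng each. Treated with ligand at 1.5–6.0 µM. Firefly signal normalized to Renilla. n = 3, mean ± s.d., Student's t-test.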

In series [20] the test system is Human immunodeficiency virus 1. In words: Binding affinity to HIV 1 HXB2 G-tract mutant m2 FL-LTR assessed as formation of LTR-2 G-quadruplex by Taq polymerase stop assay. The procedure, abridged:
as §5

Series [21] can be described thus: Cytotoxicity against human TZM-bl cells at 0.1 to 6 uM after 48 hrs. The series is classed as cell-based. The procedure, abridged:
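TZM-bl cells (2×10^4 per well) grown overnight, then exposed to compound in DMSO carrier at 37°C. Viability read after 48 h with Cell Titer Blue reagent.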

Series [22] deals with Human immunodeficiency virus 1. The series can be described thus: Binding affinity to HIV 1 HXB2 G-tract mutant m3'' FL-LTR assessed as effect on LTR G-quadruplex formation by Taq polymerase stop assay. The procedure, abridged:
as §5

Series [23] relates to Human immunodeficiency virus 1. The series can be described thus: Binding affinity to HIV 1 HXB2 G-tract mutant m5/m4 FL-LTR assessed as formation of LTR G-quadruplex by Taq polymerase stop assay. In a few lines: as §5
Series [24] deals with Human immunodeficiency virus 1. In words: Binding affinity to HIV 1 HXB2 G-tract mutant m6' FL-LTR assessed as formation of LTR-2 and LTR-3 G-quadruplex by Taq polymerase stop assay. The procedure, abridged:
as §5

The source made the active and inactive calls. No cut-off for these calls is given here.

As to `C[n+]1ccccc1-c1c2nc(c(-c3cccc[n+]3C)c3ccc([nH]3)c(-c3cccc[n+]3C)c3ccc([nH]3)c(-c3cccc[n+]3C)c3nc1C=C3)C=C2`, the inhibition result in series [1], in [2], in series [3] and in [4] was “inactive” each time.
For the compound `C[n+]1ccc(-c2c3nc(c(-c4cc[n+](C)cc4)c4ccc([nH]4)c(-c4cc[n+](C)cc4)c4ccc([nH]4)c(-c4cc[n+](C)cc4)c4nc2C=C4)C=C3)cc1`, the ΔTm was 4.5 °C in series [5]; 12.4 °C in series [6]; 43.9 °C in series [7]; 22.9 °C in [9]; 38 °C in [10]; 33.4 °C in series [12]. The outcome in series [8] was inactive. Further, the result in [11] was Active.
Turning to `O=C1c2ccc3c4ccc5c6c(ccc(c7ccc(c2c37)C(=O)N1CCN1CCCCC1)c64)C(=O)N(CCN1CCCCC1)C5=O`, the ΔTm in series [5] came to 8.8 °C; in series [6], 13.8 °C; in [7], 55.8 °C; in series [9], 15 °C; in series [10] it was 16.4 °C; in [12], 31.1 °C.
Regarding `CN(C)c1ccc(Nc2c3ccc(NC(=O)CCN4CCCC4)cc3nc3cc(NC(=O)CCN4CCCC4)ccc23)cc1`, the ΔTm in series [5] is 5.6 °C; in series [6] it was 17.6 °C; in [7], 54 °C; in series [9], 12.9 °C; in [10] it was 42.3 °C; in [12], 39.9 °C. The outcome in series [13], in series [14], in [11] and in series [24] was Active. Moreover, the values for the inhibition in series [1] (concentration not given here), in [18] and in series [4] were 30%, 50% and “Dose-dependent effect”, respectively. The result in series [15], in [16], in series [17], in series [8], in [20] and in series [22] was inactive. In series [23], the outcome was inactive. For the same compound, the Activity in series [19] was 70%; in [21], “Non-toxic”. Moreover, the inhibition entry in series [2] and in series [3] was “Active” throughout.

The values are drawn from ChEMBL document CHEMBL3124897, “A dynamic G-quadruplex region regulates the HIV-1 long terminal repeat promoter” (J Med Chem, 2013).
